Compounds with a hit are over-represented: about 2.5% of the library has one in this group of screens.
SENP6 inh: SENP6 protease inhibitors, primary screen, biochemical, luminescence, uHTS. inhibition, % at 10 µM. 330,000 tested, 1.8% active. Recombinant SENP6 catalytic domain, aminoluciferin luminescence. Sentrin-specific protease 6 (Homo sapiens), Q9GZR1. AID 2599, 2010;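 active = inhibition above about 50% at the single tested dose, limit read from the data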;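 note: plate controls were DMSO wells with enzyme for no effect and DMSO wells lacking enzyme for full effect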
SENP1 inh: human SENP1 catalytic domain inhibitors, primary screen, biochemical, FRET, uHTS. Sentrin-specific protease 1 (Homo sapiens), Q9P0U3. recombinant SENP1 catalytic domain, CyPet-SUMO1-YPet FRET cleavage. inhibition, % at 10 µM. 360,000 tested, 0.21% active. AID 624204, 2012;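 active = inhibition at least 30% at 10 µM, raw YFP signal under a set limit, fluorescence ratio 0.5 to 1.5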;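 note: 0% = enzyme with DMSO and 100% = no enzyme wells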
Target sequence (Q9P0U3 419-644 limits assumed): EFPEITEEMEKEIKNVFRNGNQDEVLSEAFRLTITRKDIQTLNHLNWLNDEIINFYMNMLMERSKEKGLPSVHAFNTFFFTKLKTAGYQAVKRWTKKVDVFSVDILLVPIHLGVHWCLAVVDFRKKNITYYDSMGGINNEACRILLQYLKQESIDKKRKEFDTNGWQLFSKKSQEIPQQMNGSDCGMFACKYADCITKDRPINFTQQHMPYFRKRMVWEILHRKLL
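Assay system: hSENP1 catalytic domain, recombinant. Amount: SENP1 enzyme, 20 pM final. Schedule: 50 min reaction, RT, dark. Technique: FRET, CFP and YFP emission. Control set: no-enzyme wells low, DMSO-plus-enzyme wells high control.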
SENP8 block-1: human SENP8 protease inhibitors, primary screen, biochemical, fluorescence, Nedd8 protein substrate, uHTS. AID 602440, 2012. inhibition, % at 20 µM. recombinant SENP8. 360,000 tested, 0.64% active; in the data active = inhibition mostly above about 40%, no sharp cut-off; inactive = mostly below about 27%
SENP7 inh: SENP7 protease inhibitors, primary screen, biochemical, luminescence, uHTS; inhibition, % at 5 µM; 330,000 tested, 1.5% active; recombinant SENP7, Z-RLRGG-aminoluciferin luminescence, 40 min;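 active = inhibition above about 50% at the single test dose, limit read from the data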;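 note: plate controls were DMSO with enzyme for no effect and no enzyme buffer wells for full effect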
Target sequence (Q9BQF6 706-1050 limits assumed): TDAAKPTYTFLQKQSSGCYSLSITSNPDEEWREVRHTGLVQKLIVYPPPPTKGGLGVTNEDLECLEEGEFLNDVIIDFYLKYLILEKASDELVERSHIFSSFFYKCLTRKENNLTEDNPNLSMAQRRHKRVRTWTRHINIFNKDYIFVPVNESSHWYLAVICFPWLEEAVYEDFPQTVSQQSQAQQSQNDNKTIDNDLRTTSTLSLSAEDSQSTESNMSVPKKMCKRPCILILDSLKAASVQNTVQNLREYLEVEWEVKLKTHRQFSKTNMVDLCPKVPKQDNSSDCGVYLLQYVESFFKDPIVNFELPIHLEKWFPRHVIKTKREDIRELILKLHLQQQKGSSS
SENP8 block-2: SENP8 protease inhibitors, primary screen, biochemical, luminescence; Sentrin-specific protease 8 (Homo sapiens), Q96LD8; purified SENP8, Z-RLRGG-aminoluciferin cleavage; inhibition, % at 10 µM; 330,000 tested, 1.2% active; AID 2540, 2010; in the data active = inhibition above about 50%
Starred values were filed as active, the others as inactive; i = inactive; . = no result given.

SMILES	SENP6 inh	SENP1 inh	SENP8 block-1	SENP7 inh	SENP8 block-2
CCOc1ccc(/C=C2\SC(=S)N(NS(=O)(=O)c3ccccc3)C2=O)cc1OC	-8.4	-0.8	27.1	-0.8	-4.3
O=C(N/N=C/c1c[nH]c2ccccc12)c1sc2ccccc2c1Cl	65.3*	26.5	8.7	36.1	52.5*
O=C(Nc1ccc2[nH]ncc2c1)c1cccc(F)c1	0.3	1.6	14.9	0.7	-13.8
CCCN1/C(=C2/SC(=S)N(CC)C2=O)C=Cc2ccccc21	-2.3	5.9	41.3*	9.0	3.4
O=C(O)c1ccc(COc2ccc3c(c2)CCC3)cc1	94.8*	-0.7	9.9	51.0*	83.7*
COc1ccc(C(C#N)N2N=C(c3ccccc3)CC2c2ccccc2)cc1OC (stereo not drawn)	28.4	-39.6	-8.3	73.0*	-10.4
Oc1ccc(C2Nc3cccc4cccc(c34)N2)c(O)c1	4.7	-5.9	44.8*	3.1	-4.6
COc1ccccc1NC(=O)Cc1cccc2ccccc12	-34.6	0.1	6.0	12.2	1.8
CC1Oc2ccccc2C=C1/C=N/Nc1ccc(C(=O)O)cc1 (stereo not drawn)	96.4*	-45.3	-275.9	89.0*	96.2*
O=C(CSc1nnc(-c2cccnc2)o1)c1cc2ccccc2oc1=O	-4.4	13.8	-110.5	-5.1	-8.7
O=C(Nc1cccc(O)c1)c1cccc(S(=O)(=O)N2CCCCCC2)c1	-10.8	-1.4	1.4	-4.1	-11.9
COc1cccc(N=Nc2c(=O)[nH]n3c(=O)c4c([nH]c23)CCC4)c1	5.3	4.1	30.6	0.8	-4.2
CC(=O)Oc1ccc(/C=C2/C(=O)N(c3ccccc3)N=C2C)cc1	14.3	1.7	44.9*	35.7	3.5
CC(C)NC(=O)C1(C)CN(S(C)(=O)=O)CC(=O)N1CCOc1ccccc1 (stereo not drawn)	.	-2.4	9.5	.	.
Oc1cccc(N2Cc3ccccc3C2)c1	16.7	7.2	10.3	3.7	-8.0
O=C(COC(=O)CCC1CCCC1)Nc1ccc(F)cc1Cl	-8.9	4.5	-1.3	5.1	-1.1
COc1cc(SC)ccc1C(=O)Nc1cccc(C)n1	-19.4	1.2	15.4	44.5	27.1
O=C(O)c1cc(O)c2c(c1)C(=O)c1cccc(O)c1C2=O	1.2	-19.1	31.0	4.2	9.1
CN1C(=O)C(N=Nc2ccccc2C(=O)O)N(C)C1=S (stereo not drawn)	88.8*	55.5*	13.4	21.7	86.4*
O=C(CSc1nnc2ccccn12)Nc1cccc(-c2nc3ccccc3s2)c1	14.8	-4.9	-126.7	62.8*	-2.2
CCCn1nc(C(=O)Nc2cccc(S(=O)(=O)N3CCOCC3)c2)c2ccccc2c1=O	.	1.0	5.4	.	.
O=C(N/N=C\c1ccc(Oc2ccccc2)cc1)c1csnn1	74.9*	1.8	-0.2	76.7*	71.4*
CCC(c1ccccc1)C(CC)c1cc(O)c(O)c(O)c1 (stereo not drawn)	.	0.1	63.5*	.	.
COc1ccc(/C=C/C(=O)c2cc3c(cc2N)OCO3)cc1	94.9*	-5.5	-0.4	95.7*	96.2*
COc1ccc2ccccc2c1C1CC(=O)N2CN(Cc3ccco3)CSC2=C1C#N (stereo not drawn)	9.8	-4.0	45.4*	15.5	12.2
SMILES	SENP6 inh	SENP1 inh	SENP8 block-1	SENP7 inh	SENP8 block-2
O=C(c1cc(O)c(O)c([N+](=O)[O-])c1)c1ccccc1F	-4.2	1.5	39.3*	-5.2	9.2
CCC(C)NS(=O)(=O)c1ccc(NC(=O)c2cccs2)cc1 (stereo not drawn)	8.1	3.3	-4.7	23.5	-1.5
O=C(Nc1nc2ccc([N+](=O)[O-])cc2s1)c1ccco1	82.6*	.	.	40.3	74.7*
COC1C=CC=C(C)C(=O)NC2=CC(=O)C(N)=C(CC(C)CC(OC)C(O)C(C)C=C(C)C1OC(N)=O)C2=O (stereo not drawn)	.	0.8	57.2*	.	.
Cc1ccsc1C(=O)Nc1nc2ccccc2[nH]1	98.6*	-0.4	i	98.3*	94.7*
O=C(COc1ccccc1[N+](=O)[O-])N/N=C/c1cccc(OC(=O)c2ccc3c(c2)OCO3)c1	71.2*	2.0	9.7	77.2*	41.7
CN(C)C(=O)[C@H]1C[C@H]1[C@@H](O)[C@H](CO)NC(=O)[C@H](Cc1ccccc1)NC(=O)OC(C)(C)C	-6.4	1.3	13.4	7.6	-2.6
CCOC(=O)c1c2c(n(C)c1C)C(=O)C(=O)c1ccc(Br)cc1-2	94.1*	1.6	114.2*	96.6*	93.3*
COC(=O)c1ccc(C2Nc3cccc4cccc(c34)N2)cc1	27.4	10.8	54.0*	12.1	1.5
O=c1ccc(N=Nc2ccccc2)ccc1O	.	8.1	42.6*	.	.
COc1cccc(/C=N/NC(=O)C(=O)N/N=C/c2cccc(OC)c2O)c1O	.	2.7	2.6	.	.
Oc1ccc(Br)cc1C=Nc1ccc(Cl)cc1	-18.0	-20.5	2.4	3.7	-7.2
CC1(C)CNC(=O)c2sc(NC(=O)c3ccccc3)nc2C1	3.8	-0.7	6.4	-6.0	-6.4
Cc1cc(C)c(NC(=O)c2cccc3c2C(=O)N(C2CCCCC2)C3)c(C)c1	-14.6	0.4	23.0	11.8	-6.8
CC(C)Cc1ccccc1S(N)(=O)=O	-0.1	-2.2	19.1	2.0	-0.2
Cc1ccc(S(=O)(=O)N(C)S(=O)(=O)c2ccc(C#N)cc2)cc1	-13.3	.	.	-1.7	0.0
O=C(Nc1ccc([N+](=O)[O-])cc1)c1ccccc1F	13.4	0.8	30.8	12.1	6.9
CN(C)c1cccc(/C=C(\C#N)c2ccccc2)c1	54.7*	-111.3	17.2	37.2	57.1*
COc1cc2cc(C#N)c(SCC(=O)N3CCOCC3)nc2cc1OC	-2.0	-18.5	-184.0	1.3	1.1
C#Cc1cccc(N2C(=O)C3C4C=CC(C3C2=O)C2C(=O)N(c3cccc(C#C)c3)C(=O)C42)c1 (stereo not drawn)	.	-1.1	2.2	.	.
COc1ccc2c(c1OC)C(=O)O[C@@H]2[C@H]1c2c(cc3c(c2OC)OCO3)CCN1C	5.7	0.2	44.0*	3.0	-3.5
COC(=O)C1=CN(c2ccccc2OC)C(N)=C(C#N)C1c1cccc([N+](=O)[O-])c1 (stereo not drawn)	.	-35.9	-190.8	.	.
CCCC(=O)NC(c1cccs1)c1cc([N+](=O)[O-])c2cccnc2c1O (stereo not drawn)	.	-4.3	51.7*	.	.
Cc1cccc(C(=O)Nc2nnc(SCC(=O)Nc3ccc4c(c3)oc3ccccc34)s2)c1	-43.4	-1.7	-19.4	-3.4	-15.5
Cc1cc(OCc2nc3ccccc3s2)ccc1N	70.2*	-2.2	-14.2	45.8	53.7*
C/C(=N/OC(=O)c1ccc(Cl)cc1Cl)c1oc(C)nc1C	90.2*	0.6	21.3	87.1*	82.8*

High-throughput results: PubChem BioAssay, Sanford-Burnham Center for Chemical Genomics
